Calls of active or inactive are those of the source. No cut-off for these calls is given here.
Columns and labels:
[1] = Competitive inhibition of bovine liver beta-glucosidase assessed as formation of 4-methylumbelliferone from 4-methylumbelliferyl […] in presence of beta-cyclodextrin by Lineweaver-Burk Plot analysis; design: species or system Bos taurus
Aspergillus niger = assay: Inhibition of Aspergillus niger amyloglucosidase at 2 mM using beta-D-glycopyranoside after 10 to 30 mins in presence of beta-cyclodextrin by spectrophotometry
Procedure, shortened: (§1)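 Commercial glycosidases were assayed with o-nitrophenyl (E. coli β-galactosidase) or p-nitrophenyl glycoside substrate near KM. Buffer was phosphate, or phosphate-citrate for mannosidases and amyloglucosidase, at each enzyme's optimal pH. Enzyme was added last. Incubation ran 10-30 min at 37 °C (55 °C for amyloglucosidase), then was quenched with 1 M Na2CO3 and read at A405. Free compounds were tested up to 1 mM; 1:1 βCD complexes up to 2 mM.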

[2] = molecular target: T1, Beta-galactosidase (Homo sapiens) (UniProt P16278); assay: Inhibition of human lysosomal beta-galactosidase assessed as formation of 4-methylumbelliferone from 4-methylumbelliferyl beta-D-galactopyranoside up to 200 uM by luminescence spectrophotometry
T1 sequence (whole entry): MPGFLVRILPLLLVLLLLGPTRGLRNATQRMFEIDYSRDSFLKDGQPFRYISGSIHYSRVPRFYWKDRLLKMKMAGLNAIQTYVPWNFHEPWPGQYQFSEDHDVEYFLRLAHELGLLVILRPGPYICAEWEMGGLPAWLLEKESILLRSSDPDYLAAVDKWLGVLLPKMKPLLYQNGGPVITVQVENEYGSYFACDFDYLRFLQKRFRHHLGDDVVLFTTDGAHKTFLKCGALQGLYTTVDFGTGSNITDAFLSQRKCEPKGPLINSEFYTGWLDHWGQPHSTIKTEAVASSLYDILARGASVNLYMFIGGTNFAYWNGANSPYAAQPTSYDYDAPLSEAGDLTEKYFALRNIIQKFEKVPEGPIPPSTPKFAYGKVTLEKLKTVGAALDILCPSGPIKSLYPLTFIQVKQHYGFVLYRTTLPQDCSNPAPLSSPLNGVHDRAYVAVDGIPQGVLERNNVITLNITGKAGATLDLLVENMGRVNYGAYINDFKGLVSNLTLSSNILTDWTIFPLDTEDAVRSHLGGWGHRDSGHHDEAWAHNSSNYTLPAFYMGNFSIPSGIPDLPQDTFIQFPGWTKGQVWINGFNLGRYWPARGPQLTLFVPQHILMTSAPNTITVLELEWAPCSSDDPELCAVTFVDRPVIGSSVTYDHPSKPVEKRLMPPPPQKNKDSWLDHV
Procedure, shortened: (§2)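 Cells were scraped into ice-cold water (10⁶ cells/mL), sonicated and centrifuged, and protein was quantified. Lysate in 0.1% Triton X-100 was incubated at 37 °C with the matching 4-MU-conjugated glycoside in 0.1 M citrate, pH 4.5, with increasing chaperone or βCD-complex concentrations up to 200 μM. Reactions were stopped with glycine-NaOH, pH 10.7, and read at ex 340/em 460 nm.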

[3] = molecular target: T2, Lysosomal acid glucosylceramidase (Homo sapiens, UniProt P04062); assay: Inhibition of human GCase assessed as formation of 4-methylumbelliferone from […] at pH 5 in presence of beta-cyclodextrin by luminescence spectrophotometry
T2 sequence (P04062 whole entry): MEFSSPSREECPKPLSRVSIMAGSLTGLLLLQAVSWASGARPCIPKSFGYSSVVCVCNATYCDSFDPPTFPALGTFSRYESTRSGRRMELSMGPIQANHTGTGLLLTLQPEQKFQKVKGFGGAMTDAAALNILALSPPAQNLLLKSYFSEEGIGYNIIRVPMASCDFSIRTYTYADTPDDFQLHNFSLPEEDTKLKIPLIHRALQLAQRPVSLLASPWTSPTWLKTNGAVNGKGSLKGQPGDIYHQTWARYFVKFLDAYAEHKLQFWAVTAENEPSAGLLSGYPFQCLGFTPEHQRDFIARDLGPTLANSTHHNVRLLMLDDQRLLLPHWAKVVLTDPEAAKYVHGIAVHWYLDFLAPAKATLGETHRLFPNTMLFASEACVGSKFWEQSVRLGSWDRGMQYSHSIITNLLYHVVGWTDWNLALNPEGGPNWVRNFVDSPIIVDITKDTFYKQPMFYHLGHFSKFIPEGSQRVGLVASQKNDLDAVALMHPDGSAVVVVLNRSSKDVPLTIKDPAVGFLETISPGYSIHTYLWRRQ

[4] = Critical micellar concentration of the compound measured after 1 hr by pyrene fluorescence excitation spectral analysis
Procedure, shortened: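 Pyrene fluorescence method: pyrene at 0.6 μM final in water, iminosugar from 1180 to 4.3·10⁻³ μM, equilibrated 1 h at 37 °C. Emission was read at 375 nm. The I339/I335 excitation intensity ratio tracked the band shift, giving the CMC.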

Homo sapiens [5] = species: Homo sapiens; assay: Inhibition of human lysosomal beta-hexosaminidase assessed as formation of 4-methylumbelliferone from 4-methylumbelliferyl N-acetyl-beta-D-glucosaminide up to 200 uM in presence of beta-cyclodextrin by luminescence spectrophotometry; procedure, shortened: as §2
Saccharomyces cerevisiae = assay: Inhibition of yeast alpha-glucosidase at 2 mM using beta-D-glycopyranoside after 10 to 30 mins in presence of beta-cyclodextrin by spectrophotometry; procedure, shortened: as §1
Homo sapiens [6] = species: Homo sapiens; assay: Inhibition of human lysosomal alpha-galactosidase assessed as formation of 4-methylumbelliferone from 4-methylumbelliferyl alpha-D-galactopyranoside up to 200 uM by luminescence spectrophotometry; procedure, shortened: as §2
Homo sapiens [7] = species: Homo sapiens; assay: Chaperone activity assessed as enhancement of GCase N370S/84GG mutant enzyme in fibroblasts derived from type 1 gaucher disease patient […] prior to addition of 4-methylumbelliferyl beta-D-glucopyranoside as substrate in presence of beta-cyclodextrin by luminescence spectrophotometry relative to control

| SMILES | Ki [1] [nM] | inhibition (Aspergillus niger) | inhibition [2] | Ki [3] [nM] | CMC [4] [µM] | inhibition (Homo sapiens [5]) | inhibition (Saccharomyces cerevisiae) | inhibition (Homo sapiens [6]) | fold change (FC) (Homo sapiens [7]) |
| --- | --- | --- | --- | --- | --- | --- | --- | --- | --- |
| O=C(CCC(F)(F)C(F)(F)C(F)(F)C(F)(F)C(F)(F)C(F)(F)F)NCCCCNC(=S)N1[C@@H]2CO[C@H]1[C@H](O)[C@@H](O)[C@@H]2O | 130 | inactive | inactive | 1400 | 31.6 | Active | inactive | inactive | – |
| O=C(CCC(F)(F)C(F)(F)C(F)(F)C(F)(F)C(F)(F)C(F)(F)F)NCCCCCCCCCNC(=S)N1[C@@H]2CO[C@H]1[C@H](O)[C@@H](O)[C@@H]2O | 2500 | inactive | inactive | 7200 | 15 | Active | inactive | inactive | 1.5 to 1.7 |
| O=C(CCC(F)(F)C(F)(F)C(F)(F)C(F)(F)F)NCCCCCCCCCNC(=S)N1[C@@H]2CO[C@H]1[C@H](O)[C@@H](O)[C@@H]2O | 260 | inactive | inactive | 8200 | 37.5 | Active | inactive | inactive | 1.5 to 1.7 |
| O=C(CCC(F)(F)C(F)(F)C(F)(F)C(F)(F)F)NCCCCNC(=S)N1[C@@H]2CO[C@H]1[C@H](O)[C@@H](O)[C@@H]2O | 1300 | inactive | inactive | 4500 | 393 | Active | inactive | inactive | 1.5 to 1.7 |

— ChEMBL document CHEMBL4007410, “Fluorinated Chaperone-β-Cyclodextrin Formulations for β-Glucocerebrosidase Activity Enhancement in Neuronopathic Gaucher Disease” (J Med Chem, 2017)
